Measured values: ChEMBL document CHEMBL4422693, “Antifungal Phenylpropanoid Glycosides from Lippia rubella” (J Nat Prod, 2019)
≈ marks a conversion by molar mass, not a printed value.

Columns and labels:
Candida albicans = test: Antimicrobial activity against Candida albicans ATCC 10231 after 48 hrs by microbroth dilution method; assay type: functional; conditions: ATCC 10231, 48 h
Summary of the method: (§1)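 CLSI M27-A broth microdilution. Fungi at 10^6 cells/mL were grown in fresh BHI medium with samples at 1 pg/mL to 1 mg/mL, at 37 °C for 48 h. Growth was read daily by visible turbidity. MIC was the lowest concentration preventing growth. Inhibition was confirmed with resazurin (5 mg/100 mL PBS, pH 7.2) after a further 3 h at 37 °C. Amphotericin B was the positive control.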

Cryptococcus neoformans [1] = test: Antifungal activity against Cryptococcus neoformans isolate T1444 after 48 hrs by micro broth dilution method; assay type: functional; conditions: isolate T1444, 48 h; summary of the method: as §1
Candida parapsilosis [2] = test: Antifungal activity against Candida parapsilosis ATCC 22019 after 48 hrs by micro broth dilution method; conditions: Lodderomyces parapsilosis, ATCC 22019, 48 h
Cryptococcus neoformans [3] = test: Antifungal activity against Cryptococcus neoformans ATCC 24067 after 48 hrs by micro broth dilution method; assay type: functional; conditions: ATCC 24067, 48 h; summary of the method: as §1
Cryptococcus neoformans [4] = test: Antifungal activity against Cryptococcus neoformans isolate T1444 assessed as FIC index after 48 hrs in presence of amphotericin B by micro broth dilution method; assay type: functional
Summary of the method: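 Checkerboard dose matrix in microplates. Sample and amphotericin B were each used below their single-agent MICs. Inoculum was 10^3 cells/mL, incubated at room temperature for 48 h. Growth was read visually and confirmed with resazurin. FIC for each agent is the MIC in combination divided by the MIC alone, and FICindex is the sum of the two FICs. Synergy is <0.5, additive is >0.5 to ≤1, and antagonism is >4.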

Erythrocyte = test: Hemolytic activity in human RBC at MIC after 1 hr by spectrophotometric method; assay type: ADME, cell-based
Summary of the method: (§2)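 Sample solutions (2000 to 15.6 μg/mL before mixing) were incubated with a 4% human O+ erythrocyte suspension in PBS (1:4 by volume) for 1 h at 37 °C. PBS was then added, and lysis was read at 590 nm. PBS served as the negative control and water as the positive control.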

[5] = Hemolytic activity in human RBC after 1 hr by spectrophotometric method; assay type: ADME, cell-based, Erythrocyte; conditions: human red blood cells (erythrocytes); summary of the method: as §2
Candida parapsilosis [6] = test: Antifungal activity against Candida parapsilosis ATCC 22019 after 24 hrs by micro broth dilution method; assay type: functional; conditions: Lodderomyces parapsilosis, ATCC 22019, 24 h

Row | SMILES | MIC (Candida albicans) [µg/mL] | MIC (Cryptococcus neoformans [1]) [µg/mL] | MIC (Candida parapsilosis [2]) [µg/mL] | MIC (Cryptococcus neoformans [3]) [µg/mL] | MIC (Candida parapsilosis [6]) [µg/mL] | fractional inhibitory concentration index (FICI) (Cryptococcus neoformans [4]) | Activity (Erythrocyte) | HC50 at 1 h [5] [µg/mL]
1 | C[C@@H]1[C@H](O)[C@@H](C)/C=C/C=C/C=C/C=C/C=C/C=C/C=C/[C@H](O[C@@H]2O[C@H](C)[C@@H](O)[C@H](N)[C@@H]2O)C[C@@H]2O[C@](O)(C[C@@H](O)C[C@@H](O)[C@H](O)CC[C@@H](O)C[C@@H](O)CC(=O)O[C@H]1C)C[C@H](O)[C@H]2C(=O)O [AMPHOTERICIN B] | 0.25 (≈ 0.271 µM) | 0.125 (≈ 0.135 µM) | 0.125 (≈ 0.135 µM) | 0.125 (≈ 0.135 µM) | – | – | – | –
2 | C[C@@H]1O[C@@H](O[C@@H]2[C@@H](O)[C@H](OCCc3ccc(O)c(O)c3)O[C@H](COC(=O)/C=C/c3ccc(O)c(O)c3)[C@H]2O)[C@H](O)[C@H](O)[C@H]1O [ISOACTEOSIDE] | – | > 125 | – | – | – | – | – | –
3 | C[C@@H]1O[C@@H](OC[C@H]2O[C@@H](OCCc3ccc(O)c(O)c3)[C@H](O)[C@@H](O[C@@H]3O[C@@H](C)[C@H](O)[C@@H](O)[C@H]3O)[C@@H]2OC(=O)/C=C/c2ccc(O)c(O)c2)[C@H](O)[C@H](O)[C@H]1O [POLIUMOSIDE] | > 125 | 62.5 (≈ 81.1 µM) | > 125 | – | – | – | – | –
4 | C[C@@H]1O[C@@H](O[C@@H]2[C@@H](O)[C@H](OCCc3ccc(O)c(O)c3)O[C@H](CO)[C@H]2OC(=O)/C=C/c2ccc(O)cc2)[C@H](O)[C@H](OC(=O)/C=C/c2ccc(O)c(O)c2)[C@H]1O | > 125 | 125 (≈ 162 µM) | – | – | > 125 | – | – | –
5 | C[C@@H]1O[C@@H](O[C@@H]2[C@@H](O)[C@H](OCCc3ccc(O)c(O)c3)O[C@H](CO)[C@H]2OC(=O)/C=C/c2ccc(O)c(O)c2)[C@H](O)[C@H](O)[C@H]1O [ACETOSIDE] | > 125 | 62.5 (≈ 100 µM) | 125 (≈ 200 µM) | 62.5 (≈ 100 µM) | – | 0.72 | Non-Toxic | 1000
6 | COc1ccc(-c2cc(=O)c3c(O)cc(O[C@@H]4O[C@H](CO[C@@H]5O[C@@H](C)[C@H](O)[C@@H](O)[C@H]5O)[C@@H](O)[C@H](O)[C@H]4O)cc3o2)cc1 [ACACIIN] | > 125 | 125 (≈ 211 µM) | > 125 | – | – | – | – | –

Further lines, with some results ahead:

Row | MIC (Candida albicans) [µg/mL] | MIC (Cryptococcus neoformans [1]) [µg/mL] | MIC (Candida parapsilosis [2]) [µg/mL] | MIC (Cryptococcus neoformans [3]) [µg/mL] | MIC (Candida parapsilosis [6]) [µg/mL] | SMILES | fractional inhibitory concentration index (FICI) (Cryptococcus neoformans [4]) | Activity (Erythrocyte) | HC50 at 1 h [5] [µg/mL]
7 | > 125 | 15.6 (≈ 19.8 µM) | 125 (≈ 159 µM) | – | – | C[C@@H]1O[C@@H](O[C@@H]2[C@@H](O)[C@H](OCCc3ccc(O)c(O)c3)O[C@H](CO)[C@H]2OC(=O)/C=C/c2ccc(O)c(O)c2)[C@H](O)[C@H](O)[C@H]1OC(=O)/C=C/c1ccc(O)c(O)c1 | – | – | –
8 | > 125 | 31.2 (≈ 50 µM) | > 125 | 31.2 (≈ 50 µM) | – | C[C@@H]1O[C@@H](OC[C@H]2O[C@@H](OCCc3ccc(O)c(O)c3)[C@H](O)[C@@H](O)[C@@H]2OC(=O)/C=C/c2ccc(O)c(O)c2)[C@H](O)[C@H](O)[C@H]1O [FORSYTHIASIDE] | 0.5 | Non-Toxic | 1000
